Assays:
Aromatase = target: T1, Aromatase (Homo sapiens, UniProt P11511); assay: In vitro inhibitory concentration against human placental CYP19 incubated with 500 nM of substrate androstenedione in presence of the compound
T1 sequence (P11511 whole entry): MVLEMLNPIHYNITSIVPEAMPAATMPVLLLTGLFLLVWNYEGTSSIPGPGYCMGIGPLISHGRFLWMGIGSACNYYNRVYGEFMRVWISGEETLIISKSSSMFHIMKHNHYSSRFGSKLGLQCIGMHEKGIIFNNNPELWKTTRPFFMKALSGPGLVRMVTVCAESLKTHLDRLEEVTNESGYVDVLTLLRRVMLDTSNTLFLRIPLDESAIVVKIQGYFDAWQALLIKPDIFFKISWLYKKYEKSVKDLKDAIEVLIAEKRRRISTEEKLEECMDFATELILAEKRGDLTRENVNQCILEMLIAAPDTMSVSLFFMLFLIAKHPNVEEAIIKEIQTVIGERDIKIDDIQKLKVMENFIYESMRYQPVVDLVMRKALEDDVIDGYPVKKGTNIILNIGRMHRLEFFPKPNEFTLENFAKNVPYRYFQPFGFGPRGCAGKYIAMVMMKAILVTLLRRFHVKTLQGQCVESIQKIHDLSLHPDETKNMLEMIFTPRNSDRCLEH

[1] = target: T2, Cytochrome P450 11B2, mitochondrial (Homo sapiens, UniProt P19099); assay: In vitro inhibitory concentration against human CYP11B2 expressed in V79MZh hamster fibroblasts incubated with 100 nM of substrate deoxy-corticosterone in presence of the compound
T2 sequence (P19099 whole entry): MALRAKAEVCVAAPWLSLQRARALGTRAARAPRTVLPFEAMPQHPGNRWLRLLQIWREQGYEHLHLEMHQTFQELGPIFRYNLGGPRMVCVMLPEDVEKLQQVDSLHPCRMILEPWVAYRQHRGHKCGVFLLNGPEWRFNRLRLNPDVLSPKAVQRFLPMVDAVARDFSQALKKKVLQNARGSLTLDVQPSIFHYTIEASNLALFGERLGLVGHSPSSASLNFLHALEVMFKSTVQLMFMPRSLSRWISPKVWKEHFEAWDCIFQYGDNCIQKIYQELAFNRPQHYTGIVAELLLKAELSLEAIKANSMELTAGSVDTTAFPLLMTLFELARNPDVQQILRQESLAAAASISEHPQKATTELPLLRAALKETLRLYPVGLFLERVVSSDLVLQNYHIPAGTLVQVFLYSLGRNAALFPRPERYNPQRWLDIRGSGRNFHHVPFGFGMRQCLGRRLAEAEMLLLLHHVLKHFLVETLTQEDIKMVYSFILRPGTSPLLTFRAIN
Procedure, shortened: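 Intact V79 MZh hamster fibroblasts expressing human CYP11B1 or CYP11B2, incubated with [4-14C]-11-deoxycorticosterone (100 nM) and inhibitor at no fewer than three concentrations to give IC50. Stopped with ethyl acetate, shaken, centrifuged (10 000g, 2 min); steroids in organic phase analysed by HPTLC/phosphoimager. Mean of four determinations, standard deviation less than 5%.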

[2] = target: T2, Cytochrome P450 11B2, mitochondrial; assay: In vitro inhibition of human CYP11B2 expressed in Schizosaccharomyces pombe incubated with 100 nM of substrate deoxy-corticosterone in presence of 500 nM of compound
Homo sapiens = species on record: Homo sapiens; assay: In vitro IC50 ratio against human CYP11B1 to that of human CYP11B2
Procedure, shortened: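 IC50 ratio from V79 MZh hamster fibroblasts expressing human CYP11B1 or CYP11B2, each incubated with [4-14C]-11-deoxycorticosterone (100 nM) and inhibitor at no fewer than three concentrations; steroids extracted into ethyl acetate and quantified by HPTLC with phosphoimaging.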

CYP17 = target: T3, CYP17 (Homo sapiens, UniProt P05093); assay: In vitro inhibition of human CYP17 expressed in Escherichia coli incubated with 2.5 uM of substrate progesterone in presence of 2.5 uM of compound; settings: probe progesterone
T3 sequence (P05093 whole entry): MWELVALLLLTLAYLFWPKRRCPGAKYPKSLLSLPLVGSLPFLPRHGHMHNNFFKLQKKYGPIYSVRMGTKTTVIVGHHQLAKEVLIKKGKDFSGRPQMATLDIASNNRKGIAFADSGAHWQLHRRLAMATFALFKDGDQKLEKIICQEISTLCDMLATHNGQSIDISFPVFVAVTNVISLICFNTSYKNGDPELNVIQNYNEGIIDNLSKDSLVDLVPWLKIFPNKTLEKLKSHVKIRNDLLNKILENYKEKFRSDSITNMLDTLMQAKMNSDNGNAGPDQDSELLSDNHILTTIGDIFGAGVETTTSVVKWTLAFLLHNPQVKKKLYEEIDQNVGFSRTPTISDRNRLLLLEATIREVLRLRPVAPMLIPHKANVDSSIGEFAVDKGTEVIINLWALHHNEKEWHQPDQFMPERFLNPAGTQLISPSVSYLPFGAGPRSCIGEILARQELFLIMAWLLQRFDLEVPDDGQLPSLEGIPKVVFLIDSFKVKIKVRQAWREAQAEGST

[3] = target: T4, Cytochrome P450 11B1, mitochondrial (Homo sapiens, UniProt P15538); assay: In vitro inhibitory concentration against human CYP11B1 expressed in V79 MZh hamster fibroblasts incubated with 100 nM of substrate deoxy-corticosterone in presence of the compound
T4 sequence (P15538 whole entry): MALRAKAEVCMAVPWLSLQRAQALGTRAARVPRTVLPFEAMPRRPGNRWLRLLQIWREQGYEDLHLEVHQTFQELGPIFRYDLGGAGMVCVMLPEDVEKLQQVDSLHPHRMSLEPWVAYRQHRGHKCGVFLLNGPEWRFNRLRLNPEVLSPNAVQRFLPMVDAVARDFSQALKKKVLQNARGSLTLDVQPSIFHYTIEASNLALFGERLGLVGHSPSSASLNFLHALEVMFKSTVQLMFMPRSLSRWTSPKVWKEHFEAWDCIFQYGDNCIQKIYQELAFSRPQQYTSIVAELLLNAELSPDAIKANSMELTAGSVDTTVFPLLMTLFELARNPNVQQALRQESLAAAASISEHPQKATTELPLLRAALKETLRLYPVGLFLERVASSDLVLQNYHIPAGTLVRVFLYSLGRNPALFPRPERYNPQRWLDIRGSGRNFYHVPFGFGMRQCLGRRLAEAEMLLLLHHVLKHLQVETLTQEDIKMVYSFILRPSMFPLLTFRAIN

Row | Compound | IC50 (Aromatase) | IC50 [1] | inhibition at 0.5 µM [2] | Selectivity ratio (Homo sapiens) | inhibition at 2.5 µM (CYP17) | IC50 [3]
1 | Cc1ccc2c(c1)/C(=C\c1ccncc1)CC2 | 1710 nM | 8 nM | 46% | – | – | –
2 | Brc1ccc2c(c1)CC/C2=C\c1cccnc1 | – | – | – | 52.4 | 16% | –
3 | COc1ccc2c(c1)/C(=C/c1cccnc1)CC2 | 6360 nM | – | 29% | – | 5% | –
4 | Clc1cccc2c1CC/C2=C/c1cccnc1 | – | 31 nM | – | 21.1 | 32% | –
5 | Clc1ccc2c(c1)CC/C2=C\c1ccncc1 | – | 1520 nM | – | – | – | 1520 nM
6 | COc1ccc2c(c1)CC/C2=C\c1cccnc1 | – | – | – | 42.6 | 36% | –
7 | Cc1cccc2c1CC/C2=C\c1cccnc1 | – | – | – | 7.1 | 40% | –
8 | COc1cc2c(cc1OC)/C(=C/c1cccnc1)CCC2 | 980 nM | – | 5% | – | 6% | –
9 | Cc1cccc2c1CC/C2=C/c1cccnc1 | 12600 nM | – | 12% | – | 16% | –
10 | Clc1ccc2c(c1)CC/C2=C/c1ccncc1 | 1990 nM | 301 nM | 37% | – | – | –
11 | C(=C(c1ccccc1)c1ccccc1)c1cccnc1 | 3630 nM | 9 nM | 5% | – | – | –
12 | COc1cccc2c1/C(=C/c1cccnc1)CC2 | – | – | – | 35.4 | 5% | –
13 | C(=C1\CCCc2ccccc21)/c1cccnc1 | – | – | – | 10.1 | 24% | –
14 | CCOc1ccc2c(c1)CC/C2=C/c1cccnc1 | – | – | – | 10.9 | 6% | –
15 | C(=C(c1ccccc1)c1ccccc1)c1ccncc1 | 100 nM | 22 nM | 32% | – | – | –
16 | Fc1cccc2c1CC/C2=C/c1cccnc1 | 180 nM | – | 40% | – | 53% | –
17 | COc1ccc2c(c1)CC/C2=C/c1cncs1 | 4830 nM | 5 nM | 17% | – | – | –
18 | COc1ccc2c(c1)CCC/C2=C\c1ccncc1 | 800 nM | 22 nM | 31% | – | – | –
19 | C(=C1/CCc2cc(OCc3ccccc3)ccc21)/c1cccnc1 | > 36000 nM | – | 0% | – | 1% | –
20 | Clc1ccc2c(c1)CC/C2=C\c1cccnc1 | – | – | – | 56.6 | 26% | –
21 | COc1ccc2c(c1)CC/C2=C\c1cncs1 | 4330 nM | 17 nM | 18% | – | – | –
22 | Cc1ccc2c(c1)/C(=C/c1ccncc1)CC2 | 1280 nM | 4 nM | 41% | – | – | –
23 | N#Cc1ccc(C2CCCc3cncn32)cc1 (configuration not stated) [FADROZOLE] | – | – | – | – | 5% | –
24 | COc1cc2c(cc1OC)/C(=C/c1ccncc1)CCC2 | 90 nM | 11 nM | 29% | – | – | –
25 | COc1ccc2c(c1)CC/C2=C\c1ccncc1 | – | 59 nM | 11% | – | – | –
26 | CC1C/C(=C\c2cccnc2)c2ccccc21 (configuration not stated) | 3680 nM | – | 47% | – | – | –

Row | Compound | IC50 (Aromatase) | IC50 [1] | inhibition at 0.5 µM [2] | Selectivity ratio (Homo sapiens) | inhibition at 2.5 µM (CYP17) | IC50 [3]
27 | Cc1ccc2c(c1)/C(=C\c1cccnc1)CC2 | 4600 nM | – | 43% | – | 2% | –
28 | Fc1ccc2c(c1)CC/C2=C/c1cccnc1 | – | 11 nM | – | 11.4 | 16% | –
29 | C(=C1c2ccccc2-c2ccccc21)c1cccnc1 | 4810 nM | 6 nM | 0% | – | – | –
30 | COc1ccc2c(c1)CC/C2=C/c1cccnc1 | – | 26 nM | – | 30.4 | 49% | –
31 | Cc1ccc2c(c1)/C(=C/c1cccnc1)CC2 | 3930 nM | – | 27% | – | 3% | –
32 | COc1ccc2c(c1)CC/C2=C/c1ccncc1 | – | 55 nM | 13% | – | – | –
33 | COc1ccc2c(c1)/C(=C/c1ccncc1)CC2 | – | 3 nM | 26% | – | – | –
34 | CCOc1ccc2c(c1)CC/C2=C\c1cccnc1 | – | – | – | 30 | 13% | –
35 | Fc1ccc2c(c1)CC/C2=C\c1cccc2ncccc12 | > 36000 nM | 14 nM | 0% | – | – | –
36 | COc1ccc2c(c1)CCC/C2=C/c1ccncc1 | 1010 nM | 56 nM | 36% | – | – | –
37 | Fc1ccc2c(c1)CC/C2=C\c1ccnc2ccccc12 | > 36000 nM | 20 nM | 0% | – | – | –
38 | COc1ccc2c(c1)/C(=C\c1ccncc1)CC2 | – | 26 nM | 24% | – | – | –
39 | C(=C1/CCc2ccccc21)/c1ccncc1 | – | 8 nM | – | – | – | –
40 | Fc1ccc2c(c1)CC/C2=C\c1cccnc1 | – | 7 nM | – | 44.4 | 17% | –
41 | C(=C1c2ccccc2-c2ccccc21)c1ccncc1 | 2740 nM | 5 nM | 6% | – | – | –
42 | Fc1ccc2c(c1)CC/C2=C/c1ccnc2ccccc12 | > 36000 nM | 14 nM | 0% | – | – | –
43 | Fc1ccc2c(c1)CC/C2=C/c1cncnc1 | 790 nM | – | 14% | – | – | –
44 | Clc1ccc2c(c1)CC/C2=C/c1cccnc1 | – | – | – | 3.7 | 28% | –
45 | Brc1ccc2c(c1)CC/C2=C/c1cccnc1 | – | – | – | 1.9 | 24% | –
46 | C(=C1/CCCc2ccccc21)/c1cccnc1 | – | 22 nM | – | 32.5 | 9% | –
47 | COc1ccc2c(c1)CCC/C2=C\c1cccnc1 | – | – | – | 15.8 | 20% | –
48 | Fc1ccc2c(c1)CC/C2=C/c1cccc2ncccc12 | > 36000 nM | 31 nM | 0% | – | – | –
49 | Clc1cccc2c1CC/C2=C\c1cccnc1 | – | 9 nM | – | 33.8 | 14% | –
50 | COc1ccc2c(c1)CCC/C2=C/c1cccnc1 | – | – | – | 0.2 | 17% | –
51 | C(=C1/CC(c2ccccc2)c2ccccc21)/c1cccnc1 (configuration not stated) | 4060 nM | 3 nM | 0% | – | – | –
52 | Fc1cccc2c1CC/C2=C\c1cccnc1 | – | – | – | 36.9 | 42% | –
